Each structure is given as a SMILES string. Activity calls are given as the source filed them. No cut-off for these calls is given here.

In general, IC50 refers to the point on the concentration scale where inhibition reaches its midpoint.

Holding throughout (format): functional, cell-based
The subject of assay [1] is PBMC. The assay can be described thus: Induction of apoptosis in human activated PBMC assessed as necrosis at 30 ug/ml by annexinV/propidium iodide staining-based flow cytometric analysis. In short, it runs like this: (§1)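 Donor PBMC (10^5) were activated with anti-CD3/CD28 mAbs for 72 h with test agent, medium or controls (camptothecin 30 μg/mL; Triton X-100 0.5%). Readouts were subG1 DNA content by flow cytometry, and annexin V-FITC then propidium iodide staining by flow cytometry. Gates: viable annexin−/PI−; apoptotic annexin+/PI− or +/+; necrotic annexin−/PI+. Three independent experiments, mean ± SEM.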
On the technique in general: Flow cytometry measures light scatter and fluorescence of single cells or particles in a stream.

The subject of assay [2] is PBMC. Briefly: Antiproliferative activity against activated human PBMC assessed as decrease in cell division at 30 ug/ml after 72 hrs by flow cytometric analysis. In short, it runs like this: (§2)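 PBMC from healthy adult donors, isolated on a density gradient and cultured in RPMI 1640 with 10% heat-inactivated FCS at 37 °C and 5% CO2. 10^5 cells were stimulated with anti-CD3 (OKT3) and anti-CD28 mAbs for 72 h with test agent or medium. Cells were labelled with CFSE (5 μM, 10 min, 37 °C) and cell division was read by flow cytometry. Three or four independent experiments, mean ± SEM.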

Assay [3] deals with PBMC. The assay can be described thus: Induction of apoptosis in human activated PBMC at 30 ug/ml by annexinV/propidium iodide staining-based flow cytometric analysis. In short, it runs like this:
as §1

The test system of assay [4] is PBMC. Briefly: Induction of apoptosis in human activated PBMC assessed as internucleosomal DNA fragmentation at 1.6 uM by annexinV/propidium iodide staining-based flow cytometric analysis. In short, it runs like this: as §1
The test system of assay [5] is PBMC. The assay can be described thus: Induction of apoptosis in human activated PBMC assessed as necrotic cells at 1.6 uM by annexinV/propidium iodide staining-based flow cytometric analysis. An outline of the steps: as §1
Assay [6] deals with PBMC. Briefly: Antiproliferative activity against activated human PBMC assessed as decrease in cell division at 1.6 uM after 72 hrs by flow cytometric analysis. An outline of the steps:
as §2

Assay [7] relates to PBMC. The assay can be described thus: Induction of apoptosis in human activated PBMC assessed as necrosis at 14 uM by annexinV/propidium iodide staining-based flow cytometric analysis. In short, it runs like this:
as §1

The subject of assay [8] is PBMC. Briefly: Induction of apoptosis in human activated PBMC at 1.8 to 14 uM by annexinV/propidium iodide staining-based flow cytometric analysis. In short, it runs like this: as §1
The test system of assay [9] is PBMC. Briefly: Antiproliferative activity against activated human PBMC assessed as decrease in cell division after 72 hrs by flow cytometric analysis. In short, it runs like this:
as §2

As to `CC[C@@]1(O)C(=O)OCc2c1cc1n(c2=O)Cc2cc3ccccc3nc2-1`, the result in the assay with PBMC [1], with PBMC [2] and in the assay with PBMC [3] was Active.

For the compound `CC[C@H](C)[C@H](NC(=O)CN)C(=O)NCC(=O)N[C@@H](C)C(=O)N[C@H](C(=O)N[C@@H](CC(C)C)C(=O)N[C@@H](CCCCN)C(=O)N[C@H](C(=O)N[C@@H](CC(C)C)C(=O)N[C@H](C(=O)N[C@H](C(=O)NCC(=O)N[C@@H](CC(C)C)C(=O)N1CCC[C@H]1C(=O)N[C@@H](C)C(=O)N[C@@H](CC(C)C)C(=O)N[C@H](C(=O)N[C@@H](CO)C(=O)N[C@@H](Cc1c[nH]c2ccccc12)C(=O)N[C@H](C(=O)N[C@@H](CCCCN)C(=O)N[C@@H](CCCNC(=N)N)C(=O)N[C@@H](CCCCN)C(=O)N[C@@H](CCCNC(=N)N)C(=O)N[C@@H](CCC(N)=O)C(=O)N[C@@H](CCC(N)=O)C(N)=O)[C@@H](C)CC)[C@@H](C)CC)[C@@H](C)O)[C@@H](C)O)C(C)C)C(C)C`, the outcome in the assay on PBMC [4], in the assay on PBMC [5] and in the assay on PBMC [6] was Active.

With `CC(C)C[C@@H]1NC(=O)CNC(=O)[C@H](CC(N)=O)NC(=O)[C@H](CCCNC(=N)N)NC(=O)[C@H]([C@@H](C)O)NC(=O)[C@H](CS)NC(=O)[C@H](C(C)C)NC(=O)[C@@H]2CCCN2C(=O)[C@H](CCC(=O)O)NC(=O)[C@H](CO)NC(=O)[C@H](CS)NC(=O)[C@H]([C@@H](C)O)NC(=O)[C@H](CS)NC(=O)CNC(=O)[C@@H]2CCCN2C(=O)[C@H]([C@@H](C)O)NC(=O)[C@H](CC(N)=O)NC(=O)[C@H](CS)NC(=O)[C@H]([C@@H](C)O)NC(=O)CNC(=O)CNC(=O)[C@H](C(C)C)NC(=O)[C@H](CS)NC(=O)[C@H]([C@@H](C)O)NC(=O)[C@H](CCC(=O)O)NC(=O)CNC(=O)[C@H](CS)NC(=O)[C@H](C(C)C)NC(=O)[C@@H]2CCCN2C1=O`, the outcome with PBMC [7] and in the assay on PBMC [8] was inactive. In the assay on PBMC [9], the Activity result is “Dose-dependent effect”.

Take `CC(C)C[C@@H]1NC(=O)CNC(=O)[C@H](CC(N)=O)NC(=O)[C@H](CCCNC(=N)N)NC(=O)[C@H]([C@@H](C)O)NC(=O)[C@@H]2CSSC[C@@H]3NC(=O)[C@H]([C@@H](C)O)NC(=O)CNC(=O)CNC(=O)[C@H](C(C)C)NC(=O)[C@@H]4CSSC[C@H](NC(=O)[C@H]([C@@H](C)O)NC(=O)[C@H](CSSC[C@H](NC(=O)[C@H](C(C)C)NC(=O)[C@@H]5CCCN5C1=O)C(=O)NCC(=O)N[C@@H](CCC(=O)O)C(=O)N[C@@H]([C@@H](C)O)C(=O)N4)NC(=O)CNC(=O)[C@@H]1CCCN1C(=O)[C@H]([C@@H](C)O)NC(=O)[C@H](CC(N)=O)NC3=O)C(=O)N[C@@H](CO)C(=O)N[C@@H](Cc1c[nH]c3ccccc13)C(=O)N1CCC[C@H]1C(=O)N[C@@H](C(C)C)C(=O)N2` [KALATA B1]: the IC50 in the assay on PBMC [9] was 3.9 µM.
